This passage reports IC50 and Ki results from ChEMBL document CHEMBL1142414, “Comprehensive mechanistic analysis of hits from high-throughput and docking screens against beta-lactamase” (J Med Chem, 2008).

The target of assay [1] is T1, Cruzipain (Trypanosoma cruzi, UniProt P25779). In words: Inhibition of cruzain.
The target of assay [2] is T1, Cruzipain. Briefly: Inhibition of cruzain in presence of 0.01% Triton X-100. In short, it runs like this:
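Recombinant cruzain (10 nM) in 0.1 M sodium acetate pH 5.5 with 5 mM DTT and 0.01% Triton X-100, substrate 2.5 µM Z-Phe-Arg-AMC. Cleavage read fluorimetrically in 96-well format, excitation 355 nm, emission 460 nm.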

Assay [3] in a line: Inhibition of beta-lactamase AmpC in presence of 0.1% Triton X-100. Put shortly:
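Cuvette assay with 1 nM AmpC β-lactamase and 200 µM nitrocefin, Triton X-100 at either 0.00002 or 0.1%. Compound and enzyme preincubated 5 min, then substrate added to start the reaction. Nitrocefin hydrolysis read at 482 nm by UV–visible spectrophotometry at room temperature.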

Assay [4] in a line: Inhibition of chymotrypsin in presence of 0.1% Triton X-100. Put shortly:
(§1)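 Chymotrypsin (28 nM) preincubated 5 min with inhibitor, then reaction started with 200 µM N-succinyl-Ala-Ala-Pro-Phe p-nitroanilide. In the no-preincubation variant, inhibitor and substrate were mixed first and enzyme was added to start. Progress read at 410 nm.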

Assay [5] can be described thus: Inhibition of chymotrypsin. Put shortly:
as §1

A short description of assay [6]: Inhibition of beta-lactamase AmpC. In short, it runs like this:
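Cuvette assay with 1 nM AmpC β-lactamase and 200 µM nitrocefin, Triton X-100 at either 0.00002 or 0.1%. Compound and enzyme preincubated 5 min, then substrate added to start the reaction.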

A short description of assay [7]: Inhibition of malate dehydrogenase in presence of 0.1% Triton X-100. In short, it runs like this: (§2)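 Malate dehydrogenase (2 nM) incubated 5 min with inhibitor, then reaction started with 200 µM oxaloacetic acid plus 200 µM NADH. In the no-preincubation variant, inhibitor, oxaloacetate and NADH were mixed first and enzyme was added last. NADH consumption followed at 340 nm.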

The nature of assay [8]: Inhibition of malate dehydrogenase. Put shortly: as §2

In general, IC50 refers to the concentration needed to halve the response being measured. The Ki is a dissociation constant, usually derived from enzyme kinetics or from competition with a known ligand.

T1 sequence (P25779 whole entry): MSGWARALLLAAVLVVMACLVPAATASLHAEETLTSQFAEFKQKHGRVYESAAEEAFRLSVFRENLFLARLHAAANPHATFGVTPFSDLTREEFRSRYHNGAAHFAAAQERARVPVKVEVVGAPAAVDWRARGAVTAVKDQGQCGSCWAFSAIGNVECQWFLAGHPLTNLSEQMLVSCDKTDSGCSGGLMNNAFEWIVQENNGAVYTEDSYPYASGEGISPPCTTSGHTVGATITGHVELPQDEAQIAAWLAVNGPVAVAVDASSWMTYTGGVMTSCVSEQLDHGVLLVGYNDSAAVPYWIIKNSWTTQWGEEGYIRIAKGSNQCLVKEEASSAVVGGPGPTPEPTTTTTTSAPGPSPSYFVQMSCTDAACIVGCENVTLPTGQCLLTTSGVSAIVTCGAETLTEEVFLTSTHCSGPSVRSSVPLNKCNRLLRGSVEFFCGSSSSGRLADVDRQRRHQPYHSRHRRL

For the molecule `O=c1oc2c(O)c(O)cc3c(=O)oc4c(O)c(O)cc1c4c23` [ELLAGIC ACID], the IC50 on Cruzipain [1] was 64 µM; at Cruzipain [2] it was 220 µM; in assay [3] it was over 600 µM; in assay [4], under 600 µM; in assay [5] it was 470 µM; in assay [6], 146 µM. The IC50 in assay [7] was found to be 106 µM; in assay [8], 55 µM.
Take `CC(C)CC(C(=O)O)N1C(=O)c2ccc(C(=O)O)cc2C1=O` (racemic): the affinity in assay [6] corresponds to a Ki of 1200 µM.
Regarding `CC(C)[C@H](NC(=O)OC(C)(C)C)c1nnc(S(=O)(=O)Cc2c(F)cccc2Cl)o1` (stereo in doubt), the IC50 on Cruzipain [1] and on Cruzipain [2] was under 1 µM in each case.
Regarding `CC(C)(C)OC(=O)NCc1nnc(S(=O)(=O)Cc2ccc(Cl)cc2Cl)o1`, the IC50 on Cruzipain [1] is 95 µM; on Cruzipain [2], 410 µM; in assay [3], under 1 µM; in assay [4], under 1 µM; in assay [5] it was under 1 µM; in assay [6] it was under 1 µM. In addition, the half-inhibitory concentration (IC50) in assay [7] and in assay [8] was over 600 µM throughout.
Turning to `N#Cc1cccc(-c2nc(NCc3cccnc3)c3ccccc3n2)c1`, the 50% inhibitory concentration (IC50) in assay [5] and in assay [6] was over 600 µM throughout.
With `O=C(O)c1ccc2c(c1)C(=O)N([C@H](Cc1c[nH]c3ccccc13)C(=O)O)C2=O`, the Ki in assay [6] amounted to 17 µM. This counts as double-digit micromolar.
In turn, `CSCCC(C(=O)O)N1C(=O)c2ccc(C(=O)O)cc2C1=O` (racemic) registered an inhibition constant Ki in assay [6] of 1300 µM.
For `Cc1ccc(C)n1C(Cc1ccccc1)C(=O)O` (stereo not given), the IC50 is under 1 µM at Cruzipain [1]; over 600 µM on Cruzipain [2]; over 600 µM in assay [3]; over 600 µM in assay [4]; 570 µM in assay [5]; 95 µM in assay [6]. Besides, the IC50 was over 600 µM in assay [7] and 15 µM in assay [8].
With `O=C(O)C1=CC(=C(c2ccc(O)c(C(=O)O)c2)c2ccc(O)c(C(=O)O)c2)C=CC1=O` [AURINTRICARBOXYLIC ACID], the half-inhibitory concentration (IC50) on Cruzipain [1] is 53 µM; on Cruzipain [2] it was 28 µM; in assay [3] it was over 600 µM; in assay [4], over 600 µM; in assay [5], 184 µM; in assay [6], 120 µM. The results for the IC50 in assay [7] and in assay [8] were 30 µM and 5 µM, respectively.
Consider `O=C(O)CN1C(=O)c2ccc(C(=O)O)cc2C1=O`, for which affinity in assay [6] was put at a Ki of 6900 µM.
On to `O=C(CC1(O)C(=O)Nc2cc(Cl)cc(Cl)c21)c1ccccc1O` (stereo not given), for which the 50% inhibitory concentration (IC50) at Cruzipain [1] is 73 µM; at Cruzipain [2], 170 µM; in assay [3], over 600 µM; in assay [4] it was over 600 µM; in assay [5], over 600 µM; in assay [6] it was over 600 µM.
For `CC1=C/C(=C\c2ccc3c(c2)OCO3)C(=O)S1`, the IC50 in assay [5] and in assay [6] was over 600 µM throughout.
In the case of `S=C(S)OC1CC2CC1C1CCCC21` (stereo not given), the concentration for half-maximal inhibition (IC50) on Cruzipain [1] was 15 µM; on Cruzipain [2], over 600 µM; in assay [3], over 600 µM; in assay [4], over 600 µM; in assay [5] it was 270 µM; in assay [6], 270 µM. The same molecule showed a concentration for half-maximal inhibition (IC50) in assay [8] of over 600 µM.
Consider `c1cc2c3c(c1)c1c(n3CCNC2)CCCC1`, for which the IC50 in assay [5] and in assay [6] was over 600 µM each time.
As for `COc1cccc2cc(C(=O)n3ccc(C)n3)c(=O)oc12`, the 50% inhibitory concentration (IC50) on Cruzipain [1] was determined as 120 µM; on Cruzipain [2], 106 µM; in assay [3] it was 20 µM; in assay [4], 70 µM; in assay [5], 70 µM; in assay [6], 25 µM. Further, in assay [8], the half-inhibitory concentration (IC50) was over 600 µM.
Turning to `N[C@@H](Cc1cc(-c2ccc(Cl)cc2Cl)cc(CP(=O)(O)O)c1O)C(=O)O`, the IC50 at Cruzipain [1] was found to be 77 µM; on Cruzipain [2], 158 µM; in assay [3], 220 µM; in assay [4], 400 µM; in assay [5] it was 270 µM; in assay [6], 160 µM. Besides, the concentration for half-maximal inhibition (IC50) in assay [8] is over 600 µM.
With `O=C(Nc1nc2n(n1)C(c1ccccc1)C=C(c1ccccc1)N2)c1ccco1` (stereo not given), the IC50 is under 600 µM in assay [3], 27 µM in assay [4], 7 µM in assay [5] and under 600 µM in assay [6].
In turn, `O=C(O)C(Cc1ccccc1)N1C(=O)c2ccccc2C1=O` (racemic) returned a Ki in assay [6] of 830 µM.
Consider `O=C(O)c1ccc2c(c1)C(=O)N([C@@H](Cc1ccc(O)cc1)C(=O)O)C2=O`, for which the Ki in assay [6] was 158 µM.
As to `CS(=O)(=O)N1CCC(C(=O)N2CCC(Cc3ccccc3)CC2)CC1`, the IC50 in assay [3], in assay [4], in assay [5] and in assay [6] was over 600 µM throughout.
As to `CCOC(=O)SC1=N/C(=C/c2ccc(N(C)C)cc2)C(=O)S1`, the half-maximal inhibitory concentration (IC50) on Cruzipain [1] was under 1 µM; at Cruzipain [2] it was 73 µM; in assay [3] it was over 600 µM; in assay [4], 8 µM; in assay [5], under 1 µM; in assay [6], 60 µM. Also, the results for the IC50 in assay [7] and in assay [8] were over 600 µM and 200 µM, respectively.
Take `Cc1occc1C(=O)n1nnc2ccccc21`: the 50% inhibitory concentration (IC50) is 106 µM against Cruzipain [1]; under 600 µM on Cruzipain [2]; 38 µM in assay [3]; under 1 µM in assay [4]; under 1 µM in assay [5]; 20 µM in assay [6]. Besides, the IC50 in assay [7] is over 600 µM; in assay [8] it was 65 µM.
As for `COc1ccc(-c2cc(C(=O)NCc3ccccc3)no2)cc1OC`, the half-inhibitory concentration (IC50) in assay [5] and in assay [6] was over 600 µM each time.
For `C[C@H]1[C@H]2C=C[C@@H]1[C@@H](C(=O)O)[C@@H]2c1c2ccc(=O)c(O)c-2oc2c(O)c(O)ccc12`, the IC50 was 95 µM at Cruzipain [1]; 45 µM at Cruzipain [2]; over 600 µM in assay [3]; over 600 µM in assay [4]; 67 µM in assay [5]; 70 µM in assay [6]. For the same molecule, the IC50 in assay [7] was 45 µM; in assay [8], 18 µM.
As to `O=C(O)c1ccc2c(c1)C(=O)N([C@H](Cc1ccc3ccccc3c1)C(=O)O)C2=O`, the Ki in assay [6] turned out to be 14 µM.
As to `COc1cc2c(=O)n(Cc3ccco3)c(=O)n(CC(=O)c3cccc(Br)c3)c2cc1OC`, the IC50 in assay [6] is over 600 µM.
Take `O=C(Oc1cccnc1)c1cc2ccccc2oc1=O`: the half-maximal inhibitory concentration (IC50) against Cruzipain [1] was found to be 70 µM; at Cruzipain [2] it was 90 µM; in assay [3] it was 43 µM; in assay [4], 37 µM; in assay [5], 37 µM; in assay [6], 55 µM.
Turning to `O=C(O)c1ccc2c(c1)C(=O)N(C(Cc1ccccc1)C(=O)O)C2=O` (racemic), in assay [6], the affinity corresponds to a Ki of 210 µM.
Consider `CC(C)C[C@H](N)c1nnc(S(=O)(=O)Cc2ccc(F)cc2)o1`, for which the IC50 is 600 µM in assay [3]; 170 µM in assay [4]; 270 µM in assay [5]; 600 µM in assay [6]; over 600 µM in assay [8].
With `CC(C)(C)OC(=O)NCCc1nnc(S(=O)(=O)Cc2ccc(Cl)cc2Cl)o1`, the concentration for half-maximal inhibition (IC50) against Cruzipain [1] is 95 µM; at Cruzipain [2], 470 µM; in assay [3], under 1 µM; in assay [4] it was under 1 µM; in assay [5], under 1 µM; in assay [6] it was under 1 µM. In assay [8], this molecule had a half-maximal inhibitory concentration (IC50) of over 600 µM.
For the molecule `CN(C)C/C=C(\c1ccc(Br)cc1)c1cccnc1`, the IC50 in assay [5] and in assay [6] was over 600 µM throughout.
`O=C(NCCc1ccccc1)C1CCCN(S(=O)(=O)c2cccc3nsnc23)C1` (stereo not given): the half-maximal inhibitory concentration (IC50) is 345 µM in assay [4], 220 µM in assay [5], over 600 µM in assay [6] and over 600 µM in assay [8].
With `CC(C)[C@H](NC(=O)OC(C)(C)C)c1nnc(S(=O)(=O)Cc2c(F)cccc2Cl)o1` (stereo in doubt; 1), the half-maximal inhibitory concentration (IC50) (against Cruzipain [1]; at Cruzipain [2]; in assay [3]; in assay [4]; in assay [5]; in assay [6]) was under 1 µM in each case. Besides, the IC50 in assay [7] and in assay [8] was over 600 µM each time.
As to `O=C(O)c1ccc2c(c1)C(=O)N([C@H](Cc1cccc3ccccc13)c1nnn[nH]1)C2=O`, the affinity in assay [6] corresponds to a Ki of 41 µM.
With `COc1cccc(-c2nccc(-n3ccnc3)n2)c1`, the half-maximal inhibitory concentration (IC50) in assay [5] and in assay [6] was over 600 µM throughout.
For `O=C(O)c1ccc2c(c1)C(=O)N(C(Cc1ccc(O)cc1)C(=O)O)C2=O` (racemic), the IC50 was over 10000 µM against Cruzipain [1], over 10000 µM on Cruzipain [2], 210 µM in assay [3] and over 10000 µM in assay [5]. This molecule registered a Ki in assay [6] of 140 µM.
`CCCC12CN(C(=O)c3ccc(OC)cc3)CC(C)(CN(C(=O)c3ccc(OC)cc3)C1)C2=O`: the IC50 at Cruzipain [1] was over 600 µM; at Cruzipain [2] it was over 600 µM; in assay [3], 95 µM; in assay [4], over 600 µM; in assay [5] it was under 1 µM; in assay [6], 15 µM. In assay [8], this molecule showed a half-maximal inhibitory concentration (IC50) of over 600 µM.
Consider `CCOC(=O)/C(C(C)=O)=C1\OC(=O)c2ccccc21`, for which the half-maximal inhibitory concentration (IC50) at Cruzipain [1] was under 600 µM; on Cruzipain [2], under 600 µM; in assay [3], 58 µM; in assay [6] it was 43 µM.
On to `COc1cccc(-c2ccc3ncnc(NCc4ccc(OC)cc4OC)c3c2)c1`, for which the concentration for half-maximal inhibition (IC50) in assay [5] and in assay [6] was over 600 µM in each case.
In turn, `CCOc1ccccc1CNC(=O)c1cc2occc2n1C` came in with an IC50 in assay [6] of over 600 µM.
The molecule `O=C(O)c1ccc2c(c1)C(=O)N(CCc1ccc(O)cc1)C2=O` yielded a Ki in assay [6] of 360 µM.
